This is a sample that favours compounds with a hit; in the whole collection about 2.8% have one here.
NPY-Y1 antag: NPY-Y1 receptor antagonists, primary screen, cell-based. 200,000 tested, 1% active. inhibition, % at 3.6 µM. Neuropeptide Y receptor type 1 (Homo sapiens), P25929. AID 1040, 2008. HEK293-CNG Y1 cells, membrane potential fluorescence; NPY at EC95, then isoproterenol;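 active = inhibition above the campaign mean inhibition of all tested compounds plus 3 SD, cut at about 20% in these data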;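 also: 0% = DMSO wells given NPY plus isoproterenol and 100% = isoproterenol alone without NPY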
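Material: HEK293 cells co-expressing NPY Y1 receptor and cyclic-nucleotide gated channel. Timing: compound incubation 1 h at room temperature, readout 45 min post-stimulation. Signal: fluorescence, membrane potential probe.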
NPY-Y2 antag: NPY-Y2 receptor antagonists, primary screen, cell-based. Neuropeptide Y receptor type 2 (Homo sapiens), P49146. NPY-Y2 expressing cells, antagonist mode. inhibition, % at 2.7 µM. 140,000 tested, 0.99% active; in the data active = inhibition above about 17%;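 also: 0% = vehicle with agonist challenge and 100% = reference antagonist with challenge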
NPY1 pot ag: NPY-Y1 receptor potentiators or agonists, primary screen, cell-based | 220,000 tested, 0.37% active | Neuropeptide Y receptor type 1 (Homo sapiens), P25929 | activation, % at 3.6 µM | NPY-Y1 expressing cells, potentiator/agonist activation; in the data active = activation above about 33%, passing the limit was not always enough;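 also: cells stimulated with NPY at EC10 then isoproterenol at EC100; 0% = low agonist plus stimulus and 100% = saturating agonist plus stimulus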
NPY-Y2 PAM-ag: NPY-Y2 potentiators or agonists, primary screen, cell-based. Neuropeptide Y receptor type 2 (Homo sapiens), P49146. cells expressing NPY-Y2, potentiator/agonist read-out. AID 1359, 2008. activation, % at 3.6 µM. 220,000 tested, 0.45% active; in the data active = activation above about 27%;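 also: cells stimulated with NPY near EC25 plus isoproterenol at EC100; 0% = vehicle plus submaximal agonist and 100% = vehicle plus saturating agonist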
PGE2 EP2 inh: human EP2 receptor antagonists, primary screen, TR-FRET cAMP, C6 glioma cells | C6 glioma cells expressing human EP2; cells stimulated with saturating PGE2 | inhibition, % at 25 µM | 260,000 tested, 0.52% active;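 active = percent inhibition above 40 after rounding to a whole number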;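 also: rat C6 glioma host cells with rolipram phosphodiesterase inhibitor present; the protocol text gives 20 µM as final concentration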
Target sequence (P43116 whole entry, looked up): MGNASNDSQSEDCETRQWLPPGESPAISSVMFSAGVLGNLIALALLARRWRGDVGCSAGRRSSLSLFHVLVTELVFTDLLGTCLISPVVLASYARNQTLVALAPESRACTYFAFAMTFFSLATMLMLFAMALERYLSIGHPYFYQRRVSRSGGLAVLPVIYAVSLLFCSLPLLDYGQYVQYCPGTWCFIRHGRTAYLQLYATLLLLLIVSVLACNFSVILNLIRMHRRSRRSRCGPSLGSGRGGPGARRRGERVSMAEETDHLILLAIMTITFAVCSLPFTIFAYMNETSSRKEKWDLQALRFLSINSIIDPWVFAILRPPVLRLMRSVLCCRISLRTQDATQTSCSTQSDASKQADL
EP2 modulator: EP2 receptor modulators, cAMP readout, primary screen, cell-based, HTRF cAMP, PGE2 stimulation; induction, % at 25 µM; AID 940, 2007; 260,000 tested, 0.83% active; EP2-expressing cells, cAMP HTRF FRET, PGE2 co-stimulation;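 active = compounds whose cAMP rise, as percent of the full-agonist control response, exceeds 60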;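 also: rat C6 glioma line stably carrying human EP2 under a CMV promoter; the protocol text gives 20 µM as final concentration; 100% = response of wells given 1 µM PGE2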
* = called active by the depositor; . = no result given.

SMILES | NPY-Y1 antag | NPY-Y2 antag | NPY1 pot ag | NPY-Y2 PAM-ag | PGE2 EP2 inh | EP2 modulator
c1ccc(CNc2nc(CN3CCOCC3)nc3scc(-c4ccccc4)c23)cc1 | 27* | 19* | -30 | -17 | 12 | -15
Cc1ccc(C)c2[nH]c(=O)c(CN(Cc3cccnc3)C(=S)NCc3ccccc3)cc12 | . | . | . | . | 14 | -42
CC(NS(=O)(=O)c1cccc(Cl)c1)C(=O)Nc1ccc(-c2nc3ccccc3s2)cc1 (configuration not stated) | -10 | -3 | 55* | 20 | 20 | -22
N#C/C(C(=O)NCCc1ccccc1)=C1/N=C(NC(=O)c2cccs2)c2ccccc21 | 1 | 5 | -6 | -12 | 13 | 63*
c1ccc(Nc2nc(NCc3ccco3)c3ccccc3n2)cc1 | . | . | 15 | 10 | 62* | -46
Cc1cccc(N(CC(=O)N2CCC(C)CC2)S(C)(=O)=O)c1 | . | . | . | . | 7 | -63
C[n+]1cc2c3c(ccc2c2ccc4cc5c(cc4c21)OCO5)OCO3 | . | . | . | . | 118* | -38
COc1ccc(-c2cc(C)nc(N)c2C#N)cc1 | . | . | . | . | 11 | -26
CCC(C)(C)n1nnnc1C(C(C)C)N(Cc1ccccc1)Cc1cc2cc(C)ccc2[nH]c1=O (configuration not stated) | . | . | . | . | 14 | 80*
CCOC(=O)c1cc(C)sc1NC(=O)c1ccccc1Cl | . | . | . | . | 9 | 71*
COc1ccc(C(CNC(=O)c2cc3ccccc3cc2OC)N2CCCC2)cc1 (configuration not stated) | 28* | 18* | -35 | -30 | . | -18
CC(NC(=O)CCC1CCCC1)c1nc(-c2ccncc2)n[nH]1 (configuration not stated) | . | . | . | . | 9 | -11
O=C(Nc1ccc(C(=O)O)cc1)/C(=C/c1cccc(Br)c1)NC(=O)c1ccco1 | 6 | . | 16 | -5 | 5 | 63*
N#Cc1c(SCC(=O)O)nc(-c2ccccc2)c2c1CCCC2 | 1 | -1 | 22 | 7 | 45* | 43
O=C(O)c1cccc(N/N=C/C2=C(Cl)c3cc(Cl)ccc3SC2)c1 | 7 | . | -12 | -1 | 9 | 63*
OC(c1cc(-c2ccc(C(F)(F)F)cc2)nc(C(F)(F)F)c1)C1CCCCN1 (configuration not stated) | . | . | 40 | 38 | 54* | -30
CCOc1ccccc1-n1c(COc2cccc(C)c2)nnc1SCC(N)=O | . | . | . | . | 7 | -10
N#Cc1ccc(N=c2ssnc2Cl)cc1 | 0 | 1 | 26 | 1 | 147* | -29
Cc1cccc(C(=O)Oc2ccc3c4c(c(=O)oc3c2)CCC4)c1 | . | . | . | . | 7 | 19
CCOC(=O)c1sc(NC(=O)CSc2nc3cc(C)ccc3cc2C#N)nc1C | . | . | . | . | 14 | 2
CC(=O)c1sc(NC(=O)C2(F)C(F)(F)C(F)(F)C(F)(F)C(F)(F)C2(F)F)nc1C | -4 | 3 | 56* | 54* | -3 | -3
CSc1nc(Sc2ccc(Cl)cc2)c2ccccc2n1 | 0 | 3 | 17 | -1 | . | 48
COc1cc(/C=C2\SC(=S)N(NS(=O)(=O)c3ccc(C)cc3)C2=O)ccc1O | . | . | -16 | -11 | 41* | -51
O=C(N1CCOCC1)[n+]1ccc(N2CCOCC2)cc1 | . | . | . | . | 8 | -16
Cc1ccccc1OCCn1cc(/C=C2/SC(=S)NC2=O)c2ccccc21 | . | . | . | . | 11 | -6
SMILES | NPY-Y1 antag | NPY-Y2 antag | NPY1 pot ag | NPY-Y2 PAM-ag | PGE2 EP2 inh | EP2 modulator
Cc1ccc(C(C(=O)NC2CCCC2)N(C(=O)c2snc(C(N)=O)c2N)c2ccc(C)c(C)c2)o1 (configuration not stated) | . | . | . | . | 8 | 33
CCOC(=O)C(C)n1ncc2c3sc(C)cc3n(Cc3ccc(F)cc3)c2c1=O (configuration not stated) | . | . | . | . | . | 65*
CCN1c2ncccc2C(=O)NC12CCN(C(=O)Cc1n[nH]c(=O)c3ccccc13)CC2 | . | . | . | . | 4 | -24
C=CCc1ccccc1OCC(O)CN(CC)CC (configuration not stated) | -15 | 2 | 103* | 89* | 4 | -22
CCOC(=O)Cn1c(=O)oc2cc(S(=O)(=O)NC3CCCc4ccccc43)ccc21 (configuration not stated) | -12 | 0 | 63* | 37* | 12 | -25
C/C(=N\Nc1ccc([N+](=O)[O-])cc1)c1ccc(N2CCOCC2)cc1 | . | . | 22 | 19 | 8 | -32
O=C(CSCc1ccc(Cl)cc1)Nc1ccccc1O | -3 | . | 1 | 9 | 15 | -18
CCOC(=O)c1c(NC(=O)CSc2nnc(C)c(=O)[nH]2)sc(C)c1-c1ccc(C)cc1 | . | . | 4 | -7 | 7 | 27
O=C(O)C[C@H](NC(=O)CP(=O)(O)O)C(=O)O.[NH-][C@@H]1CCCC[C@H]1[NH-].[Pt] | . | . | . | . | 40* | 9
C[C@H]1O[C@@H](O[C@H]2[C@@H](O)C[C@H](O[C@H]3[C@@H](O)C[C@H](O[C@H]4CC[C@@]5(C)[C@H](CC[C@@H]6[C@@H]5C[C@@H](O)[C@]5(C)[C@@H](C7=CC(=O)OC7)CC[C@]65O)C4)O[C@@H]3C)O[C@@H]2C)C[C@H](O)[C@@H]1O | 49* | 53* | -88 | -22 | 13 | 20
CC1(C)Cc2c(ccc3ccccc23)-c2nnc(-c3cccc(N)c3)n21 | . | . | . | . | 7 | -38
CCOC(=O)CCN(Cc1cccs1)S(=O)(=O)c1ccc(Cl)cc1 | 9 | 6 | 6 | -6 | 8 | 61*
CC(=O)Oc1ccc(CN[C@@H]2CCC(=O)N[C@H]2c2cc(F)cc(F)c2)cc1 | . | . | . | . | 6 | -33
Brc1nnc(Br)s1 | . | . | . | . | 7 | 1
O=C(COc1ccc(/C=N/NS(=O)(=O)c2ccccc2)cc1)Nc1cccc(Cl)c1 | 43* | 18* | 25 | 8 | 9 | -36
O=C(NNc1ncc(C(F)(F)F)cc1Cl)c1ccc(Cl)c(Cl)c1 | . | . | -20 | -25 | 10 | -39
CC(Sc1nnc(-c2ccccc2Br)o1)C(=O)Nc1ccc(Br)cc1 (configuration not stated) | . | . | . | . | 14 | -50
CCOC(=O)/C=C(\C)Sc1cc(O)c2ccccc2c1O | . | . | -5 | -19 | 69* | -52
N#Cc1c(-c2ccc3c(c2)OCO3)cc(-c2ccc(F)cc2)nc1N | . | . | . | . | 22 | 61*
Cc1ccccc1NC(=O)COC(=O)C1CC(=O)N(c2ccc(OC(C)C)cc2)C1 (configuration not stated) | . | . | . | . | 8 | -10
Cc1sc2nc(C(C)C)nc(SCC(=O)O)c2c1C | . | . | . | . | 10 | 21
Cc1c(CN(C)C)c2c(n1C)C(=O)c1ccc(Br)cc1-2 | 1 | 1 | 13 | -3 | 34 | -46
O=C1c2ccsc2SCCN1Cc1ccccc1Cl | -6 | 11 | 13 | -2 | 11 | 43

High-throughput results deposited in PubChem BioAssay by several laboratories.
